Data from ChEMBL document CHEMBL1149024, “Naturally occurring antiacne agents” (1994).
In brackets after ≈: the same amount, converted by molar mass. Activity calls are given as the source filed them. The calls are words filed in the database; no cut-off is given here.

Tests used:
[1] = test system: Cutibacterium acnes; assay: Antimicrobial activity Propionibacterium acnes ATCC 11827 after 2 days by broth dilution method; assay type: functional
Summary of the method: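 Serial twofold dilutions in DMF; 30 µl of each added to 3 ml NYG broth (0.8% nutrient broth, 0.5% yeast extract, 0.1% glucose), then inoculated with 30 µl of a two-day-old culture. Incubated 2 days at 37°; growth read as turbidity (OD 660 nm). MIC is the lowest concentration giving complete growth inhibition, determined at least twice.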

[2] = test system: Cutibacterium acnes; assay: Antimicrobial activity Propionibacterium acnes ATCC 11827 at 1.56 ug/ml after 3 days by time-kill curve method; assay type: functional, organism-based
Summary of the method: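 P. acnes ATCC 11827, from a two-day-old culture, was inoculated into NYG broth (0.8% nutrient broth, 0.5% yeast extract, 0.1% glucose) containing the compound predissolved in DMF. Initial inoculum was 1 × 10^6 to 5 × 10^6 CFU/ml. Viable counts were taken at 8, 24 and 48 h from serial 10-fold dilutions on Actinomyces agar, incubated anaerobically at 37° for 3 days.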

[3] = test system: Cutibacterium acnes; assay: Antimicrobial activity at lag growth phase of Propionibacterium acnes ATCC 11827 assessed as log units reduction in CFU/ml at 25 ug/ml after 48 hrs by time-kill curve method; assay type: functional
Summary of the method: (§1)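 A 30 µl aliquot of two-day-old culture went into 3 ml NYG broth (initial inoculum 1 × 10^6 to 5 × 10^6 CFU/ml). Compound, dissolved in DMF, was added at set times after incubation began. Viable counts were taken 24 and 48 h after addition from serial 10-fold dilutions plated on Actinomyces agar, incubated anaerobically 3 days at 37°.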

[4] = test system: Cutibacterium acnes; assay: Antimicrobial activity at exponential growth phase of Propionibacterium acnes ATCC 11827 assessed as log units reduction in CFU/ml at 25 ug/ml after 48 hrs by time-kill curve method; assay type: functional, organism-based; summary of the method: as §1
[5] = test system: Cutibacterium acnes; assay: Antimicrobial activity at exponential growth phase of Propionibacterium acnes ATCC 11827 assessed as log units reduction in CFU/ml at 6.25 ug/ml after 48 hrs by time-kill curve method; assay type: functional, organism-based
Summary of the method: (§2)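 Growth-phase time-kill: P. acnes ATCC 11827 was grown in NYG broth from a 1 × 10^6 to 5 × 10^6 CFU/ml inoculum. The compound (DMF stock) was added after 0, 8 or 32 h of incubation. Viable counts were taken 24 and 48 h after addition by serial 10-fold dilution plating on Actinomyces agar, incubated anaerobically at 37° for 3 days. Reduction is expressed as log CFU/ml.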

[6] = test system: Cutibacterium acnes; assay: Antimicrobial activity at exponential growth phase of Propionibacterium acnes ATCC 11827 assessed as log units reduction in CFU/ml at 1.56 ug/ml after 48 hrs by time-kill curve method; assay type: functional, organism-based; summary of the method: as §2
[7] = Cutibacterium acnes, ATCC 11827, 48 h
[8] = Cutibacterium acnes, ATCC 11827, 48 h, read-out: MIC

| SMILES | MIC [1, 8] | further results |
| --- | --- | --- |
| CCCCCCCCCCCCCCCO | 0.78 µg/mL (≈ 3.41 µM) | MBC [1, 7]: 1.56 µg/mL (≈ 6.83 µM); Activity [2]: Active; Activity [3]: >2; Activity [4]: Active; Activity [5]: inactive; Activity [6]: inactive |
| CCCCCCCCCCCCCCCCCO | > 800 µg/mL |  |
| CCCCCCCCc1cccc(O)c1C(=O)O | 3.13 µg/mL (≈ 12.5 µM) |  |
| CCCCCCCCCCc1cccc(O)c1C(=O)O | 1.56 µg/mL (≈ 5.6 µM) |  |
| CCCCCCCCCCC(C)O (configuration not stated) | 12.5 µg/mL (≈ 67.1 µM) |  |
| CCCCCCCCCCCCCCC(C)O (configuration not stated) | 0.78 µg/mL (≈ 3.22 µM) |  |
| CCCCCCCCCCCCC(C)O (configuration not stated) | 3.13 µg/mL (≈ 14.6 µM) |  |
| CCC/C=C\C/C=C\CCCCCCCc1cccc(O)c1C(=O)O | 0.78 µg/mL (≈ 2.26 µM) |  |
| CCCCCCCCCCCCc1cccc(O)c1C(=O)O | 0.39 µg/mL (≈ 1.27 µM) |  |
| CCCCCCCCCCCCCCCCCCCCc1cccc(O)c1C(=O)O | > 800 µg/mL |  |
| CCCCCCC(O)CC (configuration not stated) | 200 µg/mL (≈ 1390 µM) |  |
| CCCCCc1cccc(O)c1C(=O)O | 100 µg/mL (≈ 480 µM) |  |
| Cc1cccc(O)c1C(=O)O | 200 µg/mL (≈ 1310 µM) |  |
| CCCCCCC(C)O (configuration not stated) | 800 µg/mL (≈ 6140 µM) |  |
| CCCCCCCCCCCCCCCCC(C)O (configuration not stated) | > 800 µg/mL |  |
| C=C1[C@H]2CC[C@H](C2)C1(C)C | 25 µg/mL (≈ 184 µM) |  |
| CCCCCCCCCCCCCCCCCCCCO [1-EICOSANOL] | > 800 µg/mL |  |
| CCCCCCCO [1-HEPTANOL] | 400 µg/mL (≈ 3440 µM) | MBC [1, 7]: 800 µg/mL (≈ 6880 µM) |
| CCCCCCO [1-HEXANOL] | > 800 µg/mL |  |
| CCCCCC(C)O (configuration not stated) [2-HEPTANOL] | 800 µg/mL (≈ 6880 µM) |  |

| SMILES | MIC [1, 8] | further results |
| --- | --- | --- |
| CCCCC(C)O (configuration not stated) [2-HEXANOL] | 800 µg/mL (≈ 7830 µM) |  |
| CCCCCCCC(C)O (configuration not stated) [2-NONANOL] | 400 µg/mL (≈ 2770 µM) |  |
| CCCCC(O)CC (configuration not stated) [3-HEPTANOL] | 800 µg/mL (≈ 6880 µM) |  |
| CCCCCC(O)CC (configuration not stated) [3-OCTANOL] | 400 µg/mL (≈ 3070 µM) |  |
| CC1=C[C@@H]2C(=C(C)CC[C@H]2C(C)C)CC1 [(+)-DELTA-CADINENE] | 3.13 µg/mL (≈ 15.3 µM) |  |
| C=C1[C@@H]2CC[C@@H](C2)C1(C)C [(-)-CAMPHENE] | 25 µg/mL (≈ 184 µM) |  |
| CC(C)C1=CC2=CC[C@@H]3[C@](C)(CCC[C@@]3(C)C(=O)O)[C@H]2CC1 [ABIETIC ACID] | 25 µg/mL (≈ 82.7 µM) |  |
| C/C1=C\CC/C(C)=C/CC(C)(C)/C=C/C1 [ALPHA-HUMULONE] | 3.13 µg/mL (≈ 15.3 µM) |  |
| CC1=CCC2CC1C2(C)C (stereo not drawn) [ALPHA-PINENE] | 25 µg/mL (≈ 184 µM) |  |
| CC1=CC[C@@H](C(C)(C)O)CC1 [ALPHA-TERPINEOL] | 100 µg/mL (≈ 648 µM) |  |
| C=CC/C=C\C/C=C\CCCCCCCc1cccc(O)c1C(=O)O [ANACARDIC ACID] | 0.78 µg/mL (≈ 2.28 µM) |  |
| CCCCCCCCCCCCCCCc1cccc(O)c1C(=O)O [ANACARDIC ACID] | 0.78 µg/mL (≈ 2.24 µM) | MIC [1]: 0.78 µg/mL (≈ 2.24 µM) |
| C/C=C/c1ccc(OC)cc1 [ANETHOLE] | 100 µg/mL (≈ 675 µM) |  |
| C=C1CC/C=C(\C)CC[C@@H]2[C@@H]1CC2(C)C [BETA-CARYOPHYLLENE] | 6.25 µg/mL (≈ 30.6 µM) |  |
| C=C1CCC2CC1C2(C)C (stereo not drawn) [BETA-PINENE] | 100 µg/mL (≈ 734 µM) |  |
| CC[C@H](CC[C@@H](C)[C@H]1CC[C@H]2[C@@H]3CC=C4C[C@@H](O)CC[C@]4(C)[C@H]3CC[C@]12C)C(C)C [BETA-SITOSTEROL] | > 800 µg/mL |  |
| CC1(C)C2CCC1(C)C(O)C2 (configuration not stated) [BORNEOL] | 200 µg/mL (≈ 1300 µM) |  |
| Cn1c(=O)c2c(ncn2C)n(C)c1=O [CAFFEINE] | > 400 µg/mL |  |
| CC12CCC(CC1=O)C2(C)C (configuration not stated) [CAMPHOR] | 200 µg/mL (≈ 1310 µM) |  |
